The target of test [1] is T1, Toll-like receptor 9 (Homo sapiens) (UniProt Q9NR96).
T1 sequence (whole entry): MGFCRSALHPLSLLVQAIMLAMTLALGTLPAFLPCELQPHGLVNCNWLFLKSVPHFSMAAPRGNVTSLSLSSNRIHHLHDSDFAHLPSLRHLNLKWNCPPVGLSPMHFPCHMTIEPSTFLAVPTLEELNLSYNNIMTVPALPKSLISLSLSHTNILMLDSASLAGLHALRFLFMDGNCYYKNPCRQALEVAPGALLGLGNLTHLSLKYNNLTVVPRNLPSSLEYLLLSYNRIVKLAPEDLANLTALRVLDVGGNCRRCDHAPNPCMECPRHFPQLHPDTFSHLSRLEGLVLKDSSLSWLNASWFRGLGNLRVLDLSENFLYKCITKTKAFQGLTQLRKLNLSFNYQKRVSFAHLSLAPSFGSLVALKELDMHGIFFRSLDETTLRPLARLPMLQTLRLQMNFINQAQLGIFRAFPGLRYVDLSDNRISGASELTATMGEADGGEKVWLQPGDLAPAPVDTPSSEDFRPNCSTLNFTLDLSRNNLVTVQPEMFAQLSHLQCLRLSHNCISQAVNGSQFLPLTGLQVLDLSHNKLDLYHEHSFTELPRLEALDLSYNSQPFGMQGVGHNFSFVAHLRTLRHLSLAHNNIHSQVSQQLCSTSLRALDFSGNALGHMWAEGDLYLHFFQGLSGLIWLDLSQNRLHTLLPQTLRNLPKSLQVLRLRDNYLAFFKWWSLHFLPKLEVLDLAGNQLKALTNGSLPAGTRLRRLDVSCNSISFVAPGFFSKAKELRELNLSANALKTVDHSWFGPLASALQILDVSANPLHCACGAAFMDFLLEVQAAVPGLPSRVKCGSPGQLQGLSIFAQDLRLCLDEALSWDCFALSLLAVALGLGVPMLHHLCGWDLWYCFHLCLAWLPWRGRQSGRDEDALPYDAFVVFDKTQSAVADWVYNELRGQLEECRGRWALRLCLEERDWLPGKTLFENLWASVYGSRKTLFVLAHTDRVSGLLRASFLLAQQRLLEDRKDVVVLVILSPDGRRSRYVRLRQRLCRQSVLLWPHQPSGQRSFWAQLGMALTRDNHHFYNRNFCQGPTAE
Briefly: Induction of TLR9-mediated immune stimulation in human PBMC assessed as MCP1 production at 10 ug/ml after 24 hrs by luminex multiplex assay (RVb = 0.08 +/- 0.02 ng/ml).

For test [2], the target named is T2, Toll-like receptor 9 (Mus musculus) (UniProt Q9EQU3).
T2 sequence (whole entry): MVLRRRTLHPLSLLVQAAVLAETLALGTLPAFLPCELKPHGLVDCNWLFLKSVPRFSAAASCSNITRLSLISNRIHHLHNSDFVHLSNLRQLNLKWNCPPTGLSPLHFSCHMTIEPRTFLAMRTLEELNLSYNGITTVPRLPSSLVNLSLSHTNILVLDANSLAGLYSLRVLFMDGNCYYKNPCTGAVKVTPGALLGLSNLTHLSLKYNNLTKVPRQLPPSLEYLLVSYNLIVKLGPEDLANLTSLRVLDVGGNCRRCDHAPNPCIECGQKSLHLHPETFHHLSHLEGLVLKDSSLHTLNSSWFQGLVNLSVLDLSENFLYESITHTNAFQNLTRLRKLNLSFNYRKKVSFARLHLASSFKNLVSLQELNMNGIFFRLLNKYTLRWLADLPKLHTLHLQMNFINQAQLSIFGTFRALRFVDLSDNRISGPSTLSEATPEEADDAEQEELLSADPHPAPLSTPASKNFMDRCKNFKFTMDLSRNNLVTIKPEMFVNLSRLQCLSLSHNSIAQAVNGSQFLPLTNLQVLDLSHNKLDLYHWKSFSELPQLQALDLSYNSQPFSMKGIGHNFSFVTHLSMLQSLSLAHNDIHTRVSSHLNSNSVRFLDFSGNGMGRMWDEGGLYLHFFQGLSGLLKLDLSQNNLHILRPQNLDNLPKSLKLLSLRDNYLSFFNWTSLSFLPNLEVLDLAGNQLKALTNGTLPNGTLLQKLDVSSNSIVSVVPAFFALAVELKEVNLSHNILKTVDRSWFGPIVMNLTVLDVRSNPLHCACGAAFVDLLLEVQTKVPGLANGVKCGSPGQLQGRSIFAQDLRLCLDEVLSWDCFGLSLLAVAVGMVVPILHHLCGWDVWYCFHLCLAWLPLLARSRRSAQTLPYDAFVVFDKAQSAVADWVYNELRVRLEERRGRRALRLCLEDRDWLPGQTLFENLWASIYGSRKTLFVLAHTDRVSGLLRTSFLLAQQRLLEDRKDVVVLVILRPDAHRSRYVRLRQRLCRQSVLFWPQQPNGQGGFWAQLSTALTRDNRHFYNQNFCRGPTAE
The test can be described thus: Activation of mouse TLR9 expressed in HEK293 cells assessed as induction of NF-kappaB activity at 1 to 10 ug/ml after 18 hrs by SEAP assay. It counts as cell-based. In a few lines:
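HEK293 cells stably expressing mouse TLR9 were grown in DMEM with 10% heat-inactivated FBS. At 80% confluence they were transiently transfected with a SEAP reporter plasmid (100 ng/well, lipofectamine) for 6 h. Medium was then replaced and agonists were added for 18 h. Supernatant SEAP was read with QuantiBlue substrate at 620-645 nm. Results are expressed as fold NF-κB activity over PBS control.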

Test [3] addresses T1, Toll-like receptor 9 (Homo sapiens). Briefly: Induction of TLR9-mediated immune stimulation in human PBMC assessed as IL6 production at 10 ug/ml after 24 hrs by luminex multiplex assay (RVb = 0.01 ng/ml).
Test [4] has the same target. Briefly: Induction of TLR9-mediated human B cell proliferation assessed as [3H]thymidine uptake at 2 to 10 ug/ml after 56 hrs by scintillation counting. It counts as cell-based. The essentials:
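B cells were purified from human PBMCs (healthy volunteers), about 1 × 10⁵ cells, and stimulated with various agonist concentrations for 56 h. Cells were then pulsed with 0.75 μCi [³H]-thymidine and harvested 16 h later. Incorporation was counted by scintillation and reported as cpm.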

Test [5] relates to Mus musculus. Briefly: Immunostimulatory activity in C57BL/6 mouse assessed as increase in serum IL12 level at 1 mg/kg, sc after 2 hrs by ELISA. It counts as functional, organism-based. On the set-up: dose 1 mg/kg. The essentials: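 Female C57BL/6 mice (n=3) received a single subcutaneous agonist dose of 1 mg/kg. Blood was taken by retro-orbital bleeding 2 h later, and serum IL-12 was measured by sandwich ELISA. Values are the mean of three mice ± SD.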
(In general: An ELISA detects its analyte on a solid surface through an enzyme-linked reagent.)

Here are results for 1 compound from ChEMBL document CHEMBL1157912, “Impact of nature and length of linker incorporated in agonists on toll-like receptor 9-mediated immune responses” (J Med Chem, 2010).

Calls of active or inactive are those of the source. No cut-off for these calls is given here.

For the compound `Cc1cn([C@H]2C[C@H](OCC(O)COP(=O)(S)O[C@H]3C[C@H](n4cc(C)c(=O)[nH]c4=O)O[C@@H]3COP(=O)(S)O[C@H]3[C@@H](O)[C@H](n4ccc(N)nc4=O)O[C@@H]3COP(=O)(S)O[C@H]3[C@@H](O)[C@H](n4cnc5c(N)ncnc54)O[C@@H]3COP(=O)(S)O[C@H]3[C@@H](O)[C@H](n4cnc5c(N)ncnc54)O[C@@H]3COP(=O)(S)O[C@H]3[C@@H](O)[C@H](n4ccc(N)nc4=O)O[C@@H]3COP(=O)(S)O[C@H]3[C@@H](O)[C@H](n4ccc(N)nc4=O)O[C@@H]3COP(=O)(S)O[C@H]3[C@@H](O)[C@H](n4cnc5c(N)ncnc54)O[C@@H]3COP(=O)(S)O[C@H]3[C@@H](O)[C@H](n4ccc(N)nc4=O)O[C@@H]3COP(=O)(S)O[C@H]3[C@@H](O)[C@H](n4cnc5c(N)ncnc54)O[C@@H]3COP(=O)(S)O[C@H]3[C@@H](O)[C@H](n4ccc(N)nc4=O)O[C@@H]3COP(=O)(S)O[C@H]3[C@@H](O)[C@H](n4cnc5c(N)ncnc54)O[C@@H]3CO)[C@@H](COP(=O)(S)O[C@H]3[C@@H](O)[C@H](n4ccc(N)nc4=O)O[C@@H]3COP(=O)(S)O[C@H]3[C@@H](O)[C@H](n4cnc5c(N)ncnc54)O[C@@H]3COP(=O)(S)O[C@H]3[C@@H](O)[C@H](n4cnc5c(N)ncnc54)O[C@@H]3COP(=O)(S)O[C@H]3[C@@H](O)[C@H](n4ccc(N)nc4=O)O[C@@H]3COP(=O)(S)O[C@H]3[C@@H](O)[C@H](n4ccc(N)nc4=O)O[C@@H]3COP(=O)(S)O[C@H]3[C@@H](O)[C@H](n4cnc5c(N)ncnc54)O[C@@H]3COP(=O)(S)O[C@H]3[C@@H](O)[C@H](n4ccc(N)nc4=O)O[C@@H]3COP(=O)(S)O[C@H]3[C@@H](O)[C@H](n4cnc5c(N)ncnc54)O[C@@H]3COP(=O)(S)O[C@H]3[C@@H](O)[C@H](n4ccc(N)nc4=O)O[C@@H]3COP(=O)(S)O[C@H]3[C@@H](O)[C@H](n4cnc5c(N)ncnc54)O[C@@H]3CO)O2)c(=O)[nH]c1=O` (stereo not given in full), the Activity turned out to be 0.37 ng/mL in test [1] and 0.03 ng/mL in test [3]. Further, the result in test [2], in test [4] and in test [5] was Active.
